# Experimental data from different studies.
# Each line is one published result; the experiments were not run side by side.
# Organism: Staphylococcus aureus
Structure (SMILES),read-out,technique,strain,tested at,time,endpoint,value
CC(O)CSc1nnc(Cn2cnc3c2c(=O)n(C)c(=O)n3C)n1-c1ccccc1 (stereo not drawn),microbial growth,disc diffusion,,25 µg/disc,,inhibition zone,12.7 mm
O=C(O)c1cn(C2CC2)c2cc(N3CCNCC3)c(F)cc2c1=O,microbial growth,disc diffusion,,100 µg/mL,24 h,inhibition zone,0 mm
C[C@H]1COc2c(N3CCN(C)CC3)c(F)cc3c(=O)c(C(=O)O)cn1c23,microbial killing,,ATCC25904,,,MBC,0.09 µg/mL
Cc1ccc(-c2nnc(SCC(C)O)n2-c2ccccc2)cc1 (stereo not drawn),microbial growth,disc diffusion,,25 µg/disc,,inhibition zone,10 mm
CN(C)[C@@H]1C(O)=C(C(N)=O)C(=O)[C@@]2(O)C(O)=C3C(=O)c4c(O)cccc4[C@@](C)(O)[C@H]3C[C@@H]12,microbial growth,disc diffusion,,100 µg/mL,24 h,inhibition zone,25 mm
CN[C@H](CC(C)C)C(=O)N[C@H]1C(=O)N[C@@H](CC(N)=O)C(=O)N[C@H]2C(=O)N[C@H]3C(=O)N[C@H](C(=O)N[C@H](C(=O)O)c4cc(O)cc(O)c4-c4cc3ccc4O)[C@H](O)c3ccc(c(Cl)c3)Oc3cc2cc(c3O[C@@H]2O[C@H](CO)[C@@H](O)[C@H](O)[C@H]2O[C@H]2C[C@](C)(N)[C@H](O)[C@H](C)O2)Oc2ccc(cc2Cl)[C@H]1O,microbial killing,,ATCC25904,,,MBC,1.95 µg/mL
CN[C@H](CC(C)C)C(=O)N[C@H]1C(=O)N[C@@H](CC(N)=O)C(=O)N[C@H]2C(=O)N[C@H]3C(=O)N[C@H](C(=O)N[C@H](C(=O)O)c4cc(O)cc(O)c4-c4cc3ccc4O)[C@H](O)c3ccc(c(Cl)c3)Oc3cc2cc(c3O[C@@H]2O[C@H](CO)[C@@H](O)[C@H](O)[C@H]2O[C@H]2C[C@](C)(N)[C@H](O)[C@H](C)O2)Oc2ccc(cc2Cl)[C@H]1O,microbial killing,,ATCC25923,,18 h,MBC,2 µg/mL
CC(O)CSc1nnc(COc2ccc(Cl)cc2Br)n1-c1ccccc1 (stereo not drawn),microbial growth,disc diffusion,,25 µg/disc,,inhibition zone,19.3 mm
CN[C@H](CC(C)C)C(=O)N[C@H]1C(=O)N[C@@H](CC(N)=O)C(=O)N[C@H]2C(=O)N[C@H]3C(=O)N[C@H](C(=O)N[C@H](C(=O)O)c4cc(O)cc(O)c4-c4cc3ccc4O)[C@H](O)c3ccc(c(Cl)c3)Oc3cc2cc(c3O[C@@H]2O[C@H](CO)[C@@H](O)[C@H](O)[C@H]2O[C@H]2C[C@](C)(N)[C@H](O)[C@H](C)O2)Oc2ccc(cc2Cl)[C@H]1O,microbial growth,,ATCC29213,,24 h,IC50,2160 nM
CO/N=C(\C(=O)N[C@@H]1C(=O)N2C(C(=O)O)=C(CSC(=O)c3ccco3)CS[C@H]12)c1csc(N)n1,microbial killing,,ATCC25923,,18 h,MBC,2 µg/mL
O=c1c(O)c(-c2ccc(O)c(O)c2)oc2cc(O)cc(O)c12,microbial growth,,ATCC29213,,24 h,IC50,> 100000 nM
C=C/C=C(\C)CC[C@@H]1C[C@H](O)CC(=O)O1,microbial growth,broth dilution,ATCC6538P,,,MIC,256 µg/mL
